Series [1] can be described thus: Apparent oral clearance in plasma of human HCT116 cells xenografted BALB/c mouse at 80 mg/kg administered as single dose by LC-MS/MS analysis. In kind it is ADME, organism-based. An outline of the steps:
(§1)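 Xenograft mice (n = 6 per group) received a single 80 mg/kg oral dose. Plasma and tumour were sampled over 0–24 h into heparinized tubes and analysed by LC-MS/MS.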
(In xenograft studies the graft and the host belong to different species.)

Series [2] is described as follows: Stability of the compound in mouse plasma assessed as parent compound remaining at 1 uM measured after 10 mins by LC-MS/MS analysis. In kind it is ADME, cell-free. The settings on record: read-out: Stability. In a few lines:
(§2)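 Compound diluted from 10 mM DMSO stock to 1 μM in mouse or human plasma and held at 37 °C in a water bath. Reactions were stopped with acetonitrile at 0, 10, 30, 60 and 90 min. Parent compound was quantified by LC-MS/MS as % remaining.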

Series [3] concerns HCT-116. Description: Effect on HSP90 expression in human HCT116 cells up to 10 uM measured after 24 hrs by Western blot analysis. In kind it is cell-based. The conditions noted are these: hct-116, 24 h. In a few lines: (§3)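 HCT116 cells treated with 0, 1, 5 or 10 µM for 24 h, or with 10 µM for 0, 4, 12, 24 or 48 h. Lysates separated by SDS-PAGE and blotted. Membranes blocked in 5% milk, primary antibodies overnight at 4 °C, HRP secondaries, chemiluminescent detection.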
Background: Immunoblotting shows a protein as a band on a membrane.

The nature of series [4]: Effect on HSP70 in human HCT116 cells up to 10 uM measured after 24 hrs by Western blot analysis. In kind it is cell-based. An outline of the steps: as §3
Series [5] can be described thus: Effect on HSP70 in human HCT116 cells at 10 uM measured up to 48 hrs by Western blot analysis. Format: cell-based. An outline of the steps:
as §3

Series [6] relates to HCT-116. Put plainly: Effect on CDC37 expression in human HCT116 cells at 10 uM measured up to 48 hrs by Western blot analysis. The settings on record: hct-116, 48 h. In kind it is cell-based. An outline of the steps: as §3
Series [7] is described as follows: AUC (0 to t) in tumor of human HCT116 cells xenografted BALB/c mouse at 80 mg/kg, po administered as single dose by LC-MS/MS analysis. Format: ADME, organism-based, Neoplasm. An outline of the steps:
(§4)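 Tumour-bearing mice (n = 6 per group) given one oral dose of 80 mg/kg. Blood and tumour collected into heparinized tubes at 0, 0.25, 0.5, 1, 2, 4, 8, 12 and 24 h. Plasma obtained by centrifugation at 3000 rpm for 10 min. Samples stored at -80 °C and quantified by LC-MS/MS.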

Series [8] can be described thus: Cmax in plasma of human HCT116 cells xenografted BALB/c mouse at 80 mg/kg, po administered as single dose by LC-MS/MS analysis. Format: ADME, organism-based. The arrangement: dose 80 mg/kg, route oral. In a few lines:
as §4

Series [9] in a line: Distribution coefficient, log D of the compound at pH 7.4 by potentiometric titration method. In kind it is physicochemical. The conditions noted are these: octanol/water. An outline of the steps:
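log D at pH 7.4 measured by potentiometric titration on a Gemini Profiler.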

The nature of series [10]: Stability of the compound in human plasma assessed as parent compound remaining at 1 uM measured after 10 mins by LC-MS/MS analysis. In kind it is ADME, cell-free. The conditions noted are these: read-out: Stability. An outline of the steps: as §2
Series [11] in a line: Apparent oral clearance in tumor of human HCT116 cells xenografted BALB/c mouse at 80 mg/kg administered as single dose by LC-MS/MS analysis. Format: ADME, organism-based, Neoplasm. In a few lines: as §1
A short description of series [12]: Stability of the compound in mouse plasma assessed as parent compound remaining at 1 uM measured after 90 mins by LC-MS/MS analysis. In kind it is ADME, cell-free. The settings on record: read-out: Stability. An outline of the steps:
as §2

Series [13] can be described thus: Stability of the compound in mouse plasma assessed as parent compound remaining at 1 uM measured after 60 mins by LC-MS/MS analysis. In kind it is ADME, cell-free. The conditions noted are these: read-out: Stability. In a few lines:
as §2

Series [14] concerns the target T1, Heat shock protein HSP90 (Homo sapiens, UniProt P07900+P08238). Put plainly: Inhibition of recombinant full-length HSP90 ATPase activity N-terminal domain (9 to 236 residues) (unknown origin) expressed in Escherichia coli BL21 (DE3) measured after 1 hr by ADP hunter plus assay.
The test system of a further series is L02. Description: Cytotoxicity against human L02 cells measured after 72 hrs by CCK8 assay. Format: functional, cell-based. The conditions noted are these: L02, 72 h. In a few lines: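 Cells grown in RPMI 1640 with 10% FBS at 37 °C, 5% CO2; STR-authenticated and mycoplasma-checked. Seeded at 3000-5000 cells/well and left 24 h. Serial compound dilutions added for 72 h, with matched DMSO as control. Viability read by CCK8 kit using the standard protocol. IC50 values derived from at least three parallel experiments.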
On the technique in general: Tetrazolium assays rely on reduction of a dye to a coloured formazan, in cell work by metabolically active cells.

Series [15] can be described thus: Half life in tumor of human HCT116 cells xenografted BALB/c mouse at 80 mg/kg, po administered as single dose by LC-MS/MS analysis. Format: ADME, organism-based, Neoplasm. In a few lines: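 Single oral dose of 80 mg/kg given to BALB/c nude mice (n = 6 per group) carrying flank HCT116 xenografts. Blood and tumor were collected at 0, 0.25, 0.5, 1, 2, 4, 8, 12 and 24 h. Blood went into heparinized tubes and was spun at 3000 rpm for 10 min to give plasma. Samples were stored at -80 °C, then drug levels in plasma and tumor were measured by LC-MS/MS.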

Series [16] in a line: Stability of the compound in human plasma assessed as parent compound remaining at 1 uM measured after 90 mins by LC-MS/MS analysis. Format: ADME, cell-free. The conditions noted are these: read-out: Stability. An outline of the steps: as §2
The next series deals with T2, Glucocorticoid receptor (Homo sapiens, UniProt P04150).
T2 sequence (P04150 whole entry): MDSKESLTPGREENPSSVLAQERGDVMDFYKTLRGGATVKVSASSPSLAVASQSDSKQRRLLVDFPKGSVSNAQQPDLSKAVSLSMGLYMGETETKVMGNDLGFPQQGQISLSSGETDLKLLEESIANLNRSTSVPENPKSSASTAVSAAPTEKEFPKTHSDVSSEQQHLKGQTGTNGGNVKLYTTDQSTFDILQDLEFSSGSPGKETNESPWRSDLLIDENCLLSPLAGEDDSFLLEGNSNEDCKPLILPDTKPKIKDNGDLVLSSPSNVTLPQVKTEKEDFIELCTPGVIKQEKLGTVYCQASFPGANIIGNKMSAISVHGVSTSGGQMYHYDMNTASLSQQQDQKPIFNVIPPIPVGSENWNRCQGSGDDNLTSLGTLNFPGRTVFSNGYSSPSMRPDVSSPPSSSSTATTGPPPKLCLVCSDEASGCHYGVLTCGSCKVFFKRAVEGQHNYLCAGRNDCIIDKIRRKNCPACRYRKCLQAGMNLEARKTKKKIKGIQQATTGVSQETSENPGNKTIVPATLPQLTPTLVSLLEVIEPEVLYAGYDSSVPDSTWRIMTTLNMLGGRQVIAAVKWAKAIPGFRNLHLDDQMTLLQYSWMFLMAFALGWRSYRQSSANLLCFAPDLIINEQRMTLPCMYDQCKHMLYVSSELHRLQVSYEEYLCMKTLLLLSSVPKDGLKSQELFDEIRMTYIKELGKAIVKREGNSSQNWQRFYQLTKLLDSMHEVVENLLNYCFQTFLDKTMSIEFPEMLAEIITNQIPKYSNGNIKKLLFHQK
Description: Effect on glucocorticoid receptor in human HCT116 cells at 10 uM measured up to 48 hrs by Western blot analysis. In kind it is ADME, cell-based. In a few lines: as §3

For series [17], the target named is T1, Heat shock protein HSP90. Put plainly: Binding affinity to recombinant […] HSP90 N-terminal domain (9 to 236 residues) (unknown origin) expressed in Escherichia coli BL21 (DE3) by isothermal calorimetric method. An outline of the steps:
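ITC: 50 µM Hsp90 in the cell and 300 µM compound in the syringe, both in 20 mM Tris-HCl, 150 mM NaCl, pH 7.4. Nineteen injections at 180 s intervals with stirring at 1000 rpm.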

In general, CL/F refers to clearance divided by bioavailability, as obtained after extravascular dosing. Broadly, the AUC(0-t) is the area under the concentration-time curve up to a stated or last time point. One may read the Cmax as the highest concentration seen after dosing. As usually defined, the logD is lipophilicity at a set pH, counting ionised and neutral species. For orientation: IC50 means the concentration at which inhibition is half-maximal. Usually half-life stands for the time needed for the level to fall by half in the phase considered. What is called Kd is a measure of binding affinity in units of concentration.

Turning to `Cc1cc(C)c(S(=O)(=O)N(CC(=O)O)c2ccc(Nc3ccnc(N4CCNCC4)n3)cc2)c(C)c1`, the results for the CL/F in series [1] and in series [11] were 3.11 mL/min/kg and 9.93 mL/min/kg, respectively. In addition, the remaining at 10 min, 1 µM in [2] is 100%; in series [10] it was 98%. Also, the Activity result (in the series on HCT-116 [3]; in [4]; in series [5]; with HCT-116 [6]; at Glucocorticoid receptor) was “Non-Toxic” throughout. This molecule came in with an AUC(0-t) in [7] of 132 µg·h/mL. The molecule also registered a Cmax in series [8] of 308 µg/mL. The logD in [9] worked out at 1.93. Also, the remaining at 1.5 h, 1 µM came to 105% in series [12] and 103% in series [16]. Further, the remaining at 1 h, 1 µM in series [13] came out at 101%. The IC50 on Heat shock protein HSP90 [14] is above 100 µM; in the series on L02, above 50 µM. For the same molecule, in series [15], the half-life was 4.66 h. Moreover, the Kd at Heat shock protein HSP90 [17] was 0.63 µM.

Values taken from ChEMBL document CHEMBL4376883, “Discovery and Optimization of Small Molecules Targeting the Protein-Protein Interaction of Heat Shock Protein 90 (Hsp90) and Cell Division Cycle 37 as Orally Active Inhibitors for the Treatment of Colorectal Cancer” (J Med Chem, 2020).
